According to ChEMBL document CHEMBL1127554, “Design, synthesis, and study of 9-substituted ellipticine and 2-methylellipticinium analogues as potential CNS-selective antitumor agents” (1994):

What was measured:
Tumor Cell line [1] = assay: GI50 was given In vitro as +50% percent growth (PG), measured as concentration of compound required to inhibit disease oriented human tumor cell line panels; Value ranges from 0.060->100; assay type: functional
Tumor Cell line [2] = assay: GI50 was measured In vitro as the ratio of the mean activity for all non-CNS tumor cell lines over the mean activity of the CNS tumor subpanel (eight cell lines); assay type: functional, Homo sapiens
Summary of the method: (§1)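 Ratio of the mean activity (μM) over all non-CNS tumour cell lines (ca. 40-50 lines) to the mean activity (μM) of the CNS subpanel (eight lines). Activity was taken from PG vs log concentration curves: GI50 at PG +50%, TGI at PG 0%.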

Tumor Cell line [3] = assay: TGI was measured In vitro as the ratio of the mean activity for all non-CNS tumor cell lines over the mean activity of the CNS tumor subpanel (eight cell lines); assay type: functional, Homo sapiens; summary of the method: as §1
Tumor Cell line [4] = assay: LC50 was given In vitro as -50% percent growth (PG), measured as concentration of compound required to inhibit disease oriented human tumor cell line panels; Value ranges from 3.02->100; assay type: functional; details: read-out: LC50 (the source's name)
Tumor Cell line [5] = assay: TGI was given In vitro as 0% percent growth (PG), measured as concentration of compound required to inhibit disease oriented human tumor cell line panels; Value ranges from 0.68->100; assay type: functional
Summary of the method: (§2)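 Human tumour cell line panel; percent growth plotted against log drug concentration to give dose-response curves. GI50 is the concentration giving PG +50%, and TGI the concentration giving PG 0%. Values are mean inhibitory concentrations over the entire panel. PG values at either limit (> or <) are included in the mean.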

Tumor Cell line [6] = assay: LC50 was given In vitro as -50% percent growth (PG), measured as concentration of compound required to inhibit disease oriented human tumor cell line panels; Value ranges from 16.98->100; assay type: functional; details: read-out: LC50 (the source's name)
Summary of the method: (§3)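 Human tumor cell line panel tested in vitro. Percent growth (PG) plotted against log drug concentration to give dose-response curves. LC50 is the concentration where PG equals -50%; GI50 and TGI are taken at +50% and 0%. Values are means across the full panel, with values beyond the tested limits (> or <) included in the mean.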

Tumor Cell line [7] = assay: LC50 was given In vitro as -50% percent growth (PG), measured as concentration of compound required to inhibit disease oriented human tumor cell line panels; Value ranges from 5.25->100; assay type: functional; details: read-out: LC50 (the source's name); summary of the method: as §3
Tumor Cell line [8] = assay: GI50 was given In vitro as +50% percent growth (PG), measured as concentration of compound required to inhibit disease oriented human tumor cell line panels;Value ranges from 0.06->100; assay type: functional
Tumor Cell line [9] = assay: TGI was given In vitro as 0% percent growth (PG), measured as concentration of compound required to inhibit disease oriented human tumor cell line panels; Value ranges from 0.06->100; assay type: functional
Tumor Cell line [10] = assay: LC50 was given In vitro as -50% percent growth (PG), measured as concentration of compound required to inhibit disease oriented human tumor cell line panels; assay type: functional; details: read-out: LC50 (the source's name); summary of the method: as §3
Tumor Cell line [11] = assay: TGI was given In vitro as 0% percent growth (PG), measured as concentration of compound required to inhibit disease oriented human tumor cell line panels; assay type: functional; summary of the method: as §2
Tumor Cell line [12] = assay: GI50 was given In vitro as +50% percent growth (PG), measured as concentration of compound required to inhibit disease oriented human tumor cell line panels; assay type: functional; summary of the method: as §2
[13] = TGI was measured in vitro as the ratio of the mean activity for all non-CNS tumor cell lines over the mean activity of the CNS tumor subpanel (eight cell lines); assay type: functional; summary of the method: as §1
[14] = GI50 was measured in vitro as the ratio of the mean activity for all non-CNS tumor cell lines over the mean activity of the CNS tumor subpanel (eight cell lines); assay type: functional; summary of the method: as §1
Tumor Cell line [15] = assay: TGI was given in vitro as 0% percent growth (PG), measured as concentration of compound required to inhibit disease oriented human tumor cell line panels; Value ranges from 2.75-41.69; assay type: functional; summary of the method: as §2
Tumor Cell line [16] = assay: LC50 was given in vitro as -50% percent growth (PG), measured as concentration of compound required to inhibit disease oriented human tumor cell line panels; Value ranges from 5.75->100; assay type: functional; details: read-out: LC50 (the source's name); summary of the method: as §3
Tumor Cell line [17] = assay: GI50 was given in vitro as +50% percent growth (PG), measured as concentration of compound required to inhibit disease oriented human tumor cell line panels; Value ranges from 1.55-16.6; assay type: functional; summary of the method: as §2
[18] = LC50 was measured in vitro as the ratio of the mean activity for all non-CNS tumor cell lines over the mean activity of the CNS tumor subpanel (eight cell lines); assay type: functional
Summary of the method: (§4)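 Same PG dose-response panel. LC50 (μM) is averaged separately over the non-CNS lines (ca. 40-50 lines) and the CNS subpanel (eight lines). The ratio is the non-CNS mean divided by the CNS mean.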

Tumor Cell line [19] = assay: GI50 was given In vitro as +50% percent growth (PG), measured as concentration of compound required to inhibit disease oriented human tumor cell line panels; Value ranges from 0.62-2.95; assay type: functional; summary of the method: as §2
Tumor Cell line [20] = assay: LC50 was given In vitro as -50% percent growth (PG), measured as concentration of compound required to inhibit disease oriented human tumor cell line panels; Value ranges from 4.09->100; assay type: functional; details: read-out: LC50 (the source's name); summary of the method: as §3
Tumor Cell line [21] = assay: LC50 was measured In vitro as the ratio of the mean activity for all non-CNS tumor cell lines over the mean activity of the CNS tumor subpanel (eight cell lines); assay type: functional, Homo sapiens; summary of the method: as §4
Tumor Cell line [22] = assay: TGI was given In vitro as 0% percent growth (PG), measured as concentration of compound required to inhibit disease oriented human tumor cell line panels; Value ranges from 2-5.50; assay type: functional; summary of the method: as §2
Tumor Cell line [23] = assay: GI50 was given In vitro as +50% percent growth (PG), measured as concentration of compound required to inhibit disease oriented human tumor cell line panels; Value ranges from 0.32-2; assay type: functional; summary of the method: as §2
Tumor Cell line [24] = assay: GI50 was given In vitro as +50% percent growth (PG), measured as concentration of compound required to inhibit disease oriented human tumor cell line panels; Value ranges from 0.43->100; assay type: functional
Tumor Cell line [25] = assay: TGI was given In vitro as 0% percent growth (PG), measured as concentration of compound required to inhibit disease oriented human tumor cell line panels; Value ranges from 3.47->100; assay type: functional
Tumor Cell line [26] = assay: LC50 was given In vitro as -50% percent growth (PG), measured as concentration of compound required to inhibit disease oriented human tumor cell line panels; Value ranges from 7.94->100; assay type: functional; details: read-out: LC50 (the source's name)

**Q.** With CCOc1ccc2[nH]c3c(C)c4cc[n+](C)cc4c(C)c3c2c1.[I-] as the compound, how does the GI50 (Tumor Cell line [1]) read?
**A.** > 1.17 µM

**Q.** What about the GI50 ratio (Tumor Cell line [2]) of the same compound?
**A.** 7.9

**Q.** And the TGI ratio (Tumor Cell line [3])?
**A.** 9.54

**Q.** What about the CC50 (Tumor Cell line [4]) of the same compound?
**A.** > 55 µM

**Q.** And the TGI (Tumor Cell line [5])?
**A.** > 12 µM

**Q.** With Cc1c2cc[n+](C)cc2c(C)c2c1[nH]c1ccc(Oc3ccccc3)cc12.[I-] as the compound, how does the GI50 ratio (Tumor Cell line [2]) read?
**A.** 3.05

**Q.** And the TGI ratio (Tumor Cell line [3])?
**A.** 2.06

**Q.** What about the CC50 (Tumor Cell line [6]) of the same compound?
**A.** > 93.3 µM

**Q.** Which results are given for Cc1c2cc[n+](C)cc2c(C)c2c1[nH]c1ccc(OC(C)C)cc12.[I-]?
**A.** CC50 (Tumor Cell line [7]): > 58.9 µM; GI50 ratio (Tumor Cell line [2]): 8.35; TGI ratio (Tumor Cell line [3]): 6.49; GI50 (Tumor Cell line [8]): > 1.62 µM; TGI (Tumor Cell line [9]): > 13.2 µM

**Q.** Which CC50 (Tumor Cell line [10]) does the source give for CC(=O)[O-].Cc1c2cc[n+](C)cc2c(C)c2c1[nH]c1ccc(OC(C)(C)C)cc12 here?
**A.** > 100 µM

**Q.** What about the GI50 ratio (Tumor Cell line [2]) of the same compound?
**A.** 1

**Q.** What about the TGI ratio (Tumor Cell line [3]) of the same compound?
**A.** 1

**Q.** What about the TGI (Tumor Cell line [11]) of the same compound?
**A.** > 100 µM

**Q.** And the GI50 (Tumor Cell line [12])?
**A.** > 100 µM

**Q.** What does the source list for Cc1c2ccncc2c(C)c2c1[nH]c1ccc(Oc3ccccc3)cc12?
**A.** TGI ratio [13]: 0.81; GI50 ratio [14]: 0.82; TGI (Tumor Cell line [15]): 6.03 µM; CC50 (Tumor Cell line [16]): > 19.5 µM; GI50 (Tumor Cell line [17]): 2.63 µM; LC50 ratio [18]: 0.88 µM

**Q.** Which GI50 ratio (Tumor Cell line [2]) does the source give for Cc1c2ccncc2c(C)c2c1[nH]c1ccc(OCC(F)(F)F)cc12 here?
**A.** 0.63

**Q.** And the TGI ratio (Tumor Cell line [3])?
**A.** 0.73

**Q.** And the GI50 (Tumor Cell line [19])?
**A.** 1.58 µM

**Q.** What about the CC50 (Tumor Cell line [20]) of the same compound?
**A.** > 8.13 µM

**Q.** What about the LC50 ratio (Tumor Cell line [21]) of the same compound?
**A.** 0.74

**Q.** And the TGI (Tumor Cell line [22])?
**A.** 3.24 µM

**Q.** Which results are given for Cc1c2ccncc2c(C)c2c1[nH]c1ccc(OC(C)C)cc12?
**A.** CC50 (Tumor Cell line [7]): > 6.61 µM; GI50 ratio (Tumor Cell line [2]): 0.78; TGI ratio (Tumor Cell line [3]): 0.9; GI50 (Tumor Cell line [23]): 1.32 µM

**Q.** For CC(=O)[O-].Cc1c2cc[n+](C)cc2c(C)c2c1[nH]c1ccc(OC(C)C)cc12, which GI50 ratio (Tumor Cell line [2]) is on record?
**A.** 2.99

**Q.** And the TGI ratio (Tumor Cell line [3])?
**A.** 2.09

**Q.** And the GI50 (Tumor Cell line [24])?
**A.** > 3.8 µM

**Q.** And the TGI (Tumor Cell line [25])?
**A.** > 23.4 µM

**Q.** What about the CC50 (Tumor Cell line [26]) of the same compound?
**A.** > 66.1 µM

**Q.** For CC(=O)[O-].Cc1c2cc[n+](C)cc2c(C)c2c1[nH]c1ccc(O)cc12 [ELLIPTINIUM ACETATE], which CC50 (Tumor Cell line [10]) is on record?
**A.** > 100 µM

**Q.** And the GI50 ratio (Tumor Cell line [2])?
**A.** 6.28

**Q.** And the TGI ratio (Tumor Cell line [3])?
**A.** 9.34
